# How the values were obtained:
# microglial cell lines = details: a number of microglial cell lines; cited from earlier work
# SHIP1 [1] = biological target: T1, SHIP1 (Homo sapiens, UniProt Q92835); test: fluorescence polarization; assay type: biochemical; details: general statement in the docking discussion
# T1 sequence (Q92835 1-1189): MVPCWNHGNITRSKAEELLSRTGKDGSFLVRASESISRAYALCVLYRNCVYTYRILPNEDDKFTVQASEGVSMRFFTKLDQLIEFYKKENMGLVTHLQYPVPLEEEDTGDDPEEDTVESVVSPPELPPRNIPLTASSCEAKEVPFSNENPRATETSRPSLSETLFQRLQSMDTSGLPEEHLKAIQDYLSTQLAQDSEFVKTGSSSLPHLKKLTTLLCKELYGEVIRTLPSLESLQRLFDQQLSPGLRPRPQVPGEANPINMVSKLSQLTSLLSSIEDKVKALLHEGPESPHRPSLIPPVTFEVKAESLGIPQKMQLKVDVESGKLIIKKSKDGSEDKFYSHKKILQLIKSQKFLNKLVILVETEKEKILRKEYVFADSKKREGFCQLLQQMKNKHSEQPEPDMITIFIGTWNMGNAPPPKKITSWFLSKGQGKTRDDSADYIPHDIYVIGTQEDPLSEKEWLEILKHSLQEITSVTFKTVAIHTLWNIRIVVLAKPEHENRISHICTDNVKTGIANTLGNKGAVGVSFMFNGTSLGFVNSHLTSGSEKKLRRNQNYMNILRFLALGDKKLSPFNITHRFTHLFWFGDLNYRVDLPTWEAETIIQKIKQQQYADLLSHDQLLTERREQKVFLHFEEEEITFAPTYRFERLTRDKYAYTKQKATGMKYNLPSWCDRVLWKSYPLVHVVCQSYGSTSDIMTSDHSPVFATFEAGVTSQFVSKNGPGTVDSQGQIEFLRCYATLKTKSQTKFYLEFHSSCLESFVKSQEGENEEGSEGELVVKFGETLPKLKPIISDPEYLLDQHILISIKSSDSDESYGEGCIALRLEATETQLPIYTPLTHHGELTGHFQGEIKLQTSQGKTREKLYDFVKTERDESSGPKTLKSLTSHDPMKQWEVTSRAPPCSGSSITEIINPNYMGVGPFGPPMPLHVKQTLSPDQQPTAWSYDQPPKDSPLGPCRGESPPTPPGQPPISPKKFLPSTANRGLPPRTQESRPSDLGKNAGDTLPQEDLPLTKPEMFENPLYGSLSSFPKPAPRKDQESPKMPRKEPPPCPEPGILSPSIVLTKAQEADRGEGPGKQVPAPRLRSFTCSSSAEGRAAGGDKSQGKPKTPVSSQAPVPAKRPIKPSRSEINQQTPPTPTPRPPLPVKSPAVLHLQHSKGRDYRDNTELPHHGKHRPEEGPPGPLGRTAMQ
# SHIP2 [2] = biological target: T2, SHIP2 (Homo sapiens, UniProt O15357); test: malachite green assay for phosphatase activity, SHIP2; assay type: biochemical; details: compounds evaluated at 1 mM, described in words
# T2 sequence (O15357 1-1258): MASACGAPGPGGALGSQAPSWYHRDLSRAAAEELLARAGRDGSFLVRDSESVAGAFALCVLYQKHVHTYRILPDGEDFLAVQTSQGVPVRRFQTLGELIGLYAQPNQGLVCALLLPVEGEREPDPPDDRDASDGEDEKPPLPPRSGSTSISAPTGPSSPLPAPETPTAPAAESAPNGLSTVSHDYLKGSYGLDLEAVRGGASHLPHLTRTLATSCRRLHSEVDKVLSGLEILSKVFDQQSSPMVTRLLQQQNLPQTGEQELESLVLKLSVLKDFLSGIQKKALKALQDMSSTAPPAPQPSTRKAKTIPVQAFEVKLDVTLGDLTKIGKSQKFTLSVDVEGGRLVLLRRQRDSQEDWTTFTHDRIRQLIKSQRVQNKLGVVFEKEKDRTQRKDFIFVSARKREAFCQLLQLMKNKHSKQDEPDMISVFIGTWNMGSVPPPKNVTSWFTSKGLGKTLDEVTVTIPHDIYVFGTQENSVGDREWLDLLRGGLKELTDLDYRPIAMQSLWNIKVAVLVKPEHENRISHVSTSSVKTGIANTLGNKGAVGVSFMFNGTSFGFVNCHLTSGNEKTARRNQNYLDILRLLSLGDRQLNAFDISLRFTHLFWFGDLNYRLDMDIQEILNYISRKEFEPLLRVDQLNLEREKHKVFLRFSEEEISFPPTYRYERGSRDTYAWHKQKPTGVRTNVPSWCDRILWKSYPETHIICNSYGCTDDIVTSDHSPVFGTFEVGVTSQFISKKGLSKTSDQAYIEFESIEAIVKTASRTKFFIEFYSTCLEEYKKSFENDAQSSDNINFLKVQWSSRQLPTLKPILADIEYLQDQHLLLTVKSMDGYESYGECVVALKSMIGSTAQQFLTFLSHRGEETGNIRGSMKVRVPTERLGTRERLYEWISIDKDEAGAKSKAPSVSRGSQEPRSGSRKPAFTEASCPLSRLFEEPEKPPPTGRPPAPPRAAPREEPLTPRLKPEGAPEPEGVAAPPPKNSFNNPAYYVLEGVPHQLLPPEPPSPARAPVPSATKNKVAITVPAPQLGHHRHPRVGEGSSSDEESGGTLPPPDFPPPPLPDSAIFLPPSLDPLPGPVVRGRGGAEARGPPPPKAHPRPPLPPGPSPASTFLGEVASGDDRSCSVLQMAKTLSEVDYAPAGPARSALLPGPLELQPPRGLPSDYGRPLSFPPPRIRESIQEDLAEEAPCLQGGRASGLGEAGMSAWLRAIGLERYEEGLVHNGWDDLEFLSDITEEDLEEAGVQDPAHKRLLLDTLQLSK
# Summary of the method: (§1)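 Phosphate released from C8-PI(3,4,5)P3 (short-chain substrate used to avoid micelles) measured by malachite green colorimetric readout. Reactions contained only SHIP enzyme, buffer and substrate, with no surfactant. Test compounds were tested at 1 mM from DMSO/buffer mixtures. Values are means of at least 3 measurements, with standard deviation.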
# SHIP2 [3] = biological target: T2, SHIP2; details: ref 19a; cited from earlier work
# SHIP1 [4] = biological target: T1, SHIP1; details: read-out: IC50 for SHIP1; cited from earlier work
# SHIP1 [5] = biological target: T1, SHIP1; test: malachite green assay for phosphatase activity, SHIP1; assay type: biochemical; details: described in words; for selectivity between SHIP1 and SHIP2: malachite green assay at 1 mM; for Inhibition of SHIP1: malachite green assay, compounds evaluated at 1 mM
# Summary of the method: as §1
# mice = details: treatment of mice; cited from earlier work
# solubility in DMSO = details: in words
# solubility in water = assay type: physicochemical; details: in words
Compound,Inhibition of SHIP2 (SHIP2 [2]),Inhibition of SHIP1 (SHIP1 [5]),solubility in water (solubility in water),further results
"CC(C)CCC[C@@H](C)[C@H]1CC[C@H]2[C@@H]3CCC4C[C@H](N)CC[C@]4(C)[C@H]3CC[C@]12C.Cl (stereo partly drawn) [Compound 1, 3α-Aminocholestane Hydrochloride]",significant activity,significant activity,,microglial phagocytosis of dead neurons (microglial cell lines): much less effective; selectivity between the two SHIP paralogs (SHIP1 [1]): some selectivity for SHIP1; selective for SHIP1 over SHIP2 (SHIP2 [3]): at least 4 fold; IC50 (SHIP1 [4]): ~10 µM; selectivity between SHIP1 and SHIP2 (SHIP1 [5]): more selectivity for SHIP1; in vivo bioactivity (mice): in vivo bioactivity comparable to genetic phenotypes observed in SHIP knockout mice; solubility in DMSO (solubility in DMSO): insoluble in DMSO; solubility in DMSO (solubility in DMSO; listed as 3AC): nearly insoluble in DMSO
CC(C)CCC[C@@H](C)[C@H]1CC[C@H]2[C@@H]3CC[C@H]4C[C@@H](N)[C@H](N)C[C@]4(C)[C@H]3CC[C@]12C [Compound 47],least effective inhibitors,least effective inhibitors,insoluble in water,
CC(C)CCC[C@@H](C)[C@H]1CC[C@H]2[C@@H]3CC[C@H]4C[C@H](NS(C)(=O)=O)CC[C@]4(C)[C@H]3CC[C@]12C [Compound 12],inactive,inactive,,
CC(C)CCCC(C)C1CCC2C3CCC4CC(O)C(N)CC4(C)C3CCC12C (stereo not shown) [Compound 37],,significant inhibition of SHIP1,insoluble in water,
CC(C)CCCC(C)C1CCC2C3CCC4CC(N)CCC4(C)C3CCC12C.Cl (stereo not shown) [Compound 11],significant activity,significant activity,,
CC(C)CCC[C@@H](C)[C@H]1CC[C@H]2[C@@H]3CC[C@H]4C[C@H](N(C)C)CC[C@]4(C)[C@H]3CC[C@]12C [Compound 15],significantly less effect,active,,selectivity between SHIP1 and SHIP2 (SHIP1 [5]): selective inhibition of SHIP1
CC(C)CCC[C@@H](C)[C@H]1CC[C@H]2[C@@H]3CC[C@H]4CC(N)C(N)C[C@]4(C)[C@H]3CC[C@]12C (stereo partly shown) [Compound 45],,,insoluble in water,
CC(=O)NC1CCC2(C)C(CCC3C2CCC2(C)C(C(C)CCCC(C)C)CCC32)C1 (stereo not shown) [Compound 13],inactive,inactive,,

# Source: PMC12046972 (ChemMedChem, 2025)
